Source: ChEMBL document CHEMBL4765453, “Phenanthrolinic analogs of quinolones show antibacterial activity against M. tuberculosis” (Eur J Med Chem, 2020)
≈ marks a conversion by molar mass, not a printed value. Calls of active or inactive are those of the source. The calls are words filed in the database; no cut-off is given here.

Tests used:
[1] = system: Mycobacterium tuberculosis; experiment: Antitubercular activity against Mycobacterium tuberculosis H37Rv measured after 7 days by resazurin microtiter assay; assay type: functional; settings: 168 h, time 7 day
Outline: (§1)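 Resazurin microtiter assay with two-fold drug dilutions in complete 7H9 broth. Exponential-phase cells are diluted to a final OD600 of 0.005 in 7H9 without Tween. Incubation is 7 days at 37°C, then 0.01% resazurin is added and plates are held 24 h more. MIC is the lowest concentration preventing the blue-to-pink change. Each MIC is determined three times in duplicate experiments.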

[2] = Solubility of compound in water; assay type: physicochemical; settings: buffer
[3] = system: Mycolicibacterium smegmatis; experiment: Antibacterial activity against Mycobacterium smegmatis measured after 7 days by resazurin microtiter assay; assay type: functional; settings: 168 h, time 7 day; outline: as §1
Mycolicibacterium aurum = experiment: Antibacterial activity against Mycobacterium aurum measured after 7 days by resazurin microtiter assay; assay type: functional; settings: 168 h, time 7 day; outline: as §1
Mycobacterium marinum = experiment: Antibacterial activity against Mycobacterium marinum measured after 7 days by resazurin microtiter assay; assay type: functional; settings: 168 h, time 7 day; outline: as §1
Pseudomonas aeruginosa = experiment: Antibacterial activity against Pseudomonas aeruginosa measured after 7 days by resazurin microtiter assay; assay type: functional; settings: 168 h, time 7 day
Acinetobacter baumannii = experiment: Antibacterial activity against Acinetobacter baumannii measured after 7 days by resazurin microtiter assay; assay type: functional; settings: 168 h, time 7 day
Klebsiella aerogenes = experiment: Antibacterial activity against Enterobacter aerogenes measured after 7 days by resazurin microtiter assay; assay type: functional; settings: 168 h, time 7 day
Enterobacter cloacae = experiment: Antibacterial activity against Enterobacter cloacae measured after 7 days by resazurin microtiter assay; assay type: functional; settings: 168 h, time 7 day
Staphylococcus aureus = experiment: Antibacterial activity against Staphylococcus aureus measured after 7 days by resazurin microtiter assay; assay type: functional; settings: 168 h, time 7 day
[4] = system: Mycobacterium tuberculosis; experiment: Antitubercular activity against Mycobacterium tuberculosis XDR measured after 7 days by resazurin microtiter assay; assay type: functional; settings: 168 h, time 7 day; outline: as §1
[5] = system: Escherichia coli ATCC 25922; experiment: Inhibition of DNA gyrase in Escherichia coli ATCC 25922 assessed as elongation of bacterial cells at 2 ug/ml measured after 1.5 hrs by DAPI/FM 4-64 staining based confocal fluorescence microscopic analysis; settings: dose 2.0 µg/ml
Outline: (§2)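 E. coli ATCC 25922 is grown in LB, and exponential cultures are treated 1.5 h at 37°C. Cells are washed in PBS, fixed 10 min in 4% PFA, and stained 20 min at room temperature with 2 µg/mL DAPI plus 1 µg/mL FM 4-64. Imaging is by confocal microscopy with a 60x oil objective.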

[6] = system: Mycolicibacterium smegmatis; experiment: Inhibition of DNA gyrase in Mycobacterium smegmatis assessed as elongation of bacterial cells at 2 ug/ml measured after 6 hrs by DAPI/FM 4-64 staining based confocal fluorescence microscopic analysis; settings: dose 2.0 µg/ml
Outline: (§3)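 M. smegmatis is grown in 7H9, and exponential cultures are treated 6 h at 37°C. Cells are fixed 10 min in 4% PFA in PBS and stained 20 min at room temperature with 2 µg/mL DAPI and 1 µg/mL FM 4-64. Imaging is by confocal microscopy with a 60x oil objective.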

[7] = system: Mycolicibacterium smegmatis; experiment: Inhibition of DNA gyrase in Mycobacterium smegmatis assessed as segmentation of bacterial cells at 2 ug/ml measured after 6 hrs by DAPI/FM 4-64 staining based confocal fluorescence microscopic analysis; settings: dose 2.0 µg/ml; outline: as §3
Klebsiella pneumoniae = experiment: Antibacterial activity against Klebsiella pneumoniae measured after 7 days by resazurin microtiter assay; assay type: functional; settings: 168 h, time 7 day
Vero = experiment: Cytotoxicity against African green monkey Vero cells assessed as reduction in cell viability measured after 24 to 48 hrs by Celltiter-glo assay; assay type: cell-based, Chlorocebus sabaeus; settings: chlorocebus sabaeus, vero; time 24-48 hrs
Outline: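 Vero cells are grown in DMEM with 10% FBS and seeded at 25000 cells/well. Compound is added at 1% final DMSO, with 24 and 48 h incubation. ATP is read by CellTiter-Glo luminescence. IC50 is the concentration giving a 50% drop in ATP signal versus the DMSO control.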

Macrophage = experiment: Cytotoxicity against human macrophages assessed as reduction in cell viability measured after 6 days by Celltiter-glo assay; assay type: cell-based; settings: human, macrophage, 144 h; time 6 day
Outline: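 Infected human macrophages, with or without drug, are incubated 6 days. Viability is checked by visual inspection and by CellTiter-Glo ATP luminescence.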

[8] = system: Mycobacterium tuberculosis; experiment: Antitubercular activity against Mycobacterium tuberculosis H37Rv infected in human macrophages assessed as intracellular bacterial load at 0.5 MIC measured after 6 days (reference value: 5.57 to 6.43 logCFU/ml); assay type: functional, Macrophage; settings: time 6 day
[9] = system: Mycobacterium tuberculosis; experiment: Antitubercular activity against Mycobacterium tuberculosis H37Rv infected in human macrophages assessed as intracellular bacterial load at MIC measured after 6 days (reference value: 5.57 to 6.43 logCFU/ml); assay type: functional, Macrophage; settings: time 6 day
[10] = system: Mycobacterium tuberculosis; experiment: Antitubercular activity against Mycobacterium tuberculosis H37Rv infected in human macrophages assessed as intracellular bacterial load at 2 times MIC measured after 6 days (reference value: 5.57 to 6.43 logCFU/ml); assay type: functional, Macrophage; settings: time 6 day
[11] = system: Mycobacterium tuberculosis; experiment: Antitubercular activity against Mycobacterium tuberculosis H37Rv infected in human macrophages assessed as intracellular bacterial load at 4 times MIC measured after 6 days (reference value: 5.57 to 6.43 logCFU/ml); assay type: functional, Macrophage; settings: time 6 day
[12] = system: Escherichia coli ATCC 25922; experiment: Inhibition of DNA gyrase in Escherichia coli ATCC 25922 assessed as elongation of bacterial cells at 2.5 ug/ml measured after 1.5 hrs by DAPI/FM 4-64 staining based confocal fluorescence microscopic analysis; settings: dose 2.5 µg/ml; outline: as §2
[13] = system: Escherichia coli ATCC 25922; experiment: Inhibition of DNA gyrase in Escherichia coli ATCC 25922 assessed as appearance of filamentous bacterial cells at 2.5 ug/ml measured after 1.5 hrs by DAPI/FM 4-64 staining based confocal fluorescence microscopic analysis; settings: dose 2.5 µg/ml; outline: as §2
[14] = system: Escherichia coli ATCC 25922; experiment: Inhibition of DNA gyrase in Escherichia coli ATCC 25922 assessed as change in DNA morphology at 2.5 ug/ml measured after 1.5 hrs by DAPI/FM 4-64 staining based confocal fluorescence microscopic analysis; settings: dose 2.5 µg/ml; outline: as §2
[15] = system: Mycolicibacterium smegmatis; experiment: Inhibition of DNA gyrase in Mycobacterium smegmatis assessed as elongation of bacterial cells at 2.5 ug/ml measured after 6 hrs by DAPI/FM 4-64 staining based confocal fluorescence microscopic analysis; settings: dose 2.5 µg/ml; outline: as §3
[16] = system: Mycolicibacterium smegmatis; experiment: Inhibition of DNA gyrase in Mycobacterium smegmatis assessed as segmentation of bacterial cells at 2.5 ug/ml measured after 6 hrs by DAPI/FM 4-64 staining based confocal fluorescence microscopic analysis; settings: dose 2.5 µg/ml; outline: as §3

Compound: CCOC(=O)c1c[nH]c2c(ccc3c([N+](=O)[O-])cc[n+]([O-])c32)c1=O
- MIC90 [1]: 39.5 µM (≈ 13 µg/mL)
- solubility [2]: Insoluble

Compound: CCOC(=O)c1cn(CC)c2c(cc(Cl)c3cccnc32)c1=O
- MIC90 [1]: 166 µM (≈ 55 µg/mL)
- solubility [2]: Insoluble

Compound: CCOC(=O)c1cn(CC)c2c(cc(Br)c3cccnc32)c1=O
- MIC90 [1]: 318 µM (≈ 119 µg/mL)
- solubility [2]: Insoluble

Compound: CCn1cc(C(N)=O)c(=O)c2cc([N+](=O)[O-])c3cccnc3c21
- MIC90 [1]: 1.25 µM (≈ 0.39 µg/mL)
- solubility [2]: Insoluble

Compound: CCOC(=O)c1c[nH]c2c(ccc3cccnc32)c1=O
- MIC90 [1]: 24 µM (≈ 6.44 µg/mL)
- solubility [2]: Insoluble

Compound: CCn1cc(C(=O)O)c(=O)c2ccc3cccnc3c21
- MIC90 [1]: 47.1 µM (≈ 12.6 µg/mL)
- solubility [2]: Insoluble

Compound: CC1COc2c(N3CCN(C)CC3)c(F)cc3c(=O)c(C(=O)O)cn1c23 (stereo not drawn) [OFLOXACIN]
- MIC90 [1]: 1.73 µM (≈ 0.625 µg/mL)
- MIC90 [3]: 3.46 µM (≈ 1.25 µg/mL)
- MIC90 (Mycolicibacterium aurum): 3.46 µM (≈ 1.25 µg/mL)
- MIC90 (Mycobacterium marinum): 6.92 µM (≈ 2.5 µg/mL)
- MIC90 (Pseudomonas aeruginosa): 6.92 µM (≈ 2.5 µg/mL)
- MIC90 (Acinetobacter baumannii): 1.73 µM (≈ 0.625 µg/mL)
- MIC90 (Klebsiella aerogenes): 0.22 µM (≈ 0.0795 µg/mL)
- MIC90 (Enterobacter cloacae): 6.92 µM (≈ 2.5 µg/mL)
- MIC90 (Staphylococcus aureus): 1.73 µM (≈ 0.625 µg/mL)
- MIC90 [4]: 27.6 µM (≈ 9.97 µg/mL)
- inhibition [5]: Active
- inhibition [6]: Active
- inhibition [7]: Active

Compound: CCn1cc(C(=O)O)c(=O)c2cc([N+](=O)[O-])c3cccnc3c21
- MIC90 [1]: 5.84 µM (≈ 1.83 µg/mL)
- MIC90 [3]: 21.4 µM (≈ 6.69 µg/mL)
- MIC90 (Mycolicibacterium aurum): 10.7 µM (≈ 3.34 µg/mL)
- MIC90 (Mycobacterium marinum): 1.3 µM (≈ 0.407 µg/mL)
- MIC90 (Pseudomonas aeruginosa): > 100 µM
- MIC90 (Acinetobacter baumannii): 93.4 µM (≈ 29.2 µg/mL)
- MIC90 (Klebsiella aerogenes): 42.7 µM (≈ 13.4 µg/mL)
- MIC90 (Enterobacter cloacae): > 275 µM
- MIC90 (Staphylococcus aureus): 10.7 µM (≈ 3.34 µg/mL)
- MIC90 (Klebsiella pneumoniae): > 275 µM
- Activity (Vero): Non-Toxic
- Activity (Macrophage): Non-Toxic
- Activity [8]: 4.19 log10CFU/ml
- Activity [9]: 3.69 log10CFU/ml
- Activity [10]: 3.21 log10CFU/ml
- Activity [11]: 3.24 log10CFU/ml
- solubility [2]: Insoluble

Compound: CCn1cc(C(=O)O)c(=O)c2ccc(C)nc21 [NALIDIXIC ACID]
- MIC [1]: > 50 µM

Compound: Cn1cc(C(=O)O)c(=O)c2cc([N+](=O)[O-])c3cccnc3c21
- MIC90 [1]: 2.64 µM (≈ 0.79 µg/mL)
- MIC90 [3]: 11.2 µM (≈ 3.35 µg/mL)
- MIC90 (Mycolicibacterium aurum): 11.2 µM (≈ 3.35 µg/mL)
- MIC90 (Mycobacterium marinum): 0.7 µM (≈ 0.209 µg/mL)
- MIC90 (Pseudomonas aeruginosa): > 100 µM
- MIC90 (Acinetobacter baumannii): > 100 µM
- MIC90 (Klebsiella aerogenes): 44.7 µM (≈ 13.4 µg/mL)
- MIC90 (Enterobacter cloacae): > 275 µM
- MIC90 (Staphylococcus aureus): 22.4 µM (≈ 6.69 µg/mL)
- MIC90 (Klebsiella pneumoniae): > 275 µM
- Activity (Vero): Non-Toxic
- Activity (Macrophage): Non-Toxic
- Activity [8]: 3.78 log10CFU/ml
- Activity [9]: 3.65 log10CFU/ml
- Activity [10]: 2.77 log10CFU/ml
- Activity [11]: 3.01 log10CFU/ml
- MIC90 [4]: 2.64 µM (≈ 0.79 µg/mL)
- solubility [2]: Insoluble
- inhibition [12]: Active
- inhibition [13]: Active
- inhibition [14]: Active
- inhibition [15]: Active
- inhibition [16]: Active

Compound: CCn1cc(C(=O)Nc2ccccc2)c(=O)c2cc([N+](=O)[O-])c3cccnc3c21
- MIC90 [1]: 275 µM (≈ 107 µg/mL)
- solubility [2]: Insoluble

Compound: CCOC(=O)c1c[nH]c2c(ccc3ccc[n+]([O-])c32)c1=O
- MIC90 [1]: 204 µM (≈ 58 µg/mL)
- solubility [2]: Insoluble

Compound: CCOC(=O)c1cn(C)c2c(cc(N)c3cccnc32)c1=O
- MIC90 [1]: 92.1 µM (≈ 27.4 µg/mL)
- solubility [2]: Insoluble

Compound: Cn1cc(C(=O)O)c(=O)c2ccc3cccnc3c21
- MIC90 [1]: 25.8 µM (≈ 6.56 µg/mL)
- solubility [2]: Insoluble

Compound: CCOC(=O)c1cn(C)c2c(cc(Br)c3cccnc32)c1=O
- MIC90 [1]: 290 µM (≈ 105 µg/mL)
- solubility [2]: Insoluble

Compound: CCOC(=O)c1cn(C)c2c(ccc3cccnc32)c1=O
- MIC90 [1]: 182 µM (≈ 51.5 µg/mL)
- solubility [2]: Insoluble
